Reference: ChEMBL document CHEMBL1140334, “Synthesis and structure-activity relationships of pyrazine-pyridine biheteroaryls as novel, potent, and selective vascular endothelial growth factor receptor-2 inhibitors” (J Med Chem, 2005)

Assays:
[1] = target: T1, Vascular endothelial growth factor receptor 2 (Homo sapiens, UniProt P35968); assay: Inhibition of vascular endothelial growth factor receptor 2
Summary of the method: (§1)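 Radiometric kinase assay. Conditions varied slightly per kinase. Stopped with PBS/100 mM EDTA, read by scintillation counting. IC50 by linear regression of % inhibition, mean of at least two determinations.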

[2] = Inhibition of cyclin-dependent kinase 1 activity; summary of the method: as §1
[3] = target: T1, Vascular endothelial growth factor receptor 2; assay: Inhibitory concentration (experimental) against vascular endothelial growth factor receptor 2; summary of the method: as §1
HASMC = assay: Concentration required to inhibit proliferation of HASMC; details: Homo sapiens
CaM kinase II = CaM kinase II (Homo sapiens, UniProt Q13557+Q13555+Q13554+Q9UQM7); assay: Inhibition of calcium/calmodulin-dependent protein kinase type II; assay type: protein assay
MRC5 = assay: Concentration required to inhibit proliferation of human MRC5 fibroblast cell growth
[4] = target: Cyclin-dependent kinase 4/cyclin D1 (Homo sapiens, UniProt P11802); assay: Inhibition of cyclin dependent kinase 4-cyclinD1; assay type: protein-complex assay; summary of the method: as §1
Sequence of Cyclin-dependent kinase 4/cyclin D1 (P11802 whole entry): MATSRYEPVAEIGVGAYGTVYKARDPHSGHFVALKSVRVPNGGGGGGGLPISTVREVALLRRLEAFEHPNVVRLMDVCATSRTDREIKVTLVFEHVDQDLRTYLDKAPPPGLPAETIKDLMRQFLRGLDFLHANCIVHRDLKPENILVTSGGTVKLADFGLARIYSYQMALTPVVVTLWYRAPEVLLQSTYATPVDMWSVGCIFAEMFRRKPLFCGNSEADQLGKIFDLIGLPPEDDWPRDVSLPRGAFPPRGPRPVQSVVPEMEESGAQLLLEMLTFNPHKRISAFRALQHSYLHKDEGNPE
Sequence of Cyclin-dependent kinase 4/cyclin D1 (P24385 whole entry, further chain): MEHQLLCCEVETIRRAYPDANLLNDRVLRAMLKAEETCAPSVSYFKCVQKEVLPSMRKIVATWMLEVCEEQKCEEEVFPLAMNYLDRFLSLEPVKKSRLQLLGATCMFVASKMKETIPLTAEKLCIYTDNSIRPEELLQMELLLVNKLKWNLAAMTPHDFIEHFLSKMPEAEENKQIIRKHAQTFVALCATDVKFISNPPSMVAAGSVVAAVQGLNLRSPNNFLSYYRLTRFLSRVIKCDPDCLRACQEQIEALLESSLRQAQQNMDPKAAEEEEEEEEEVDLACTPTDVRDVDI

[5] = target: Mitogen-activated protein kinase 1 (Homo sapiens, UniProt P28482); assay: Inhibition of mitogen-activated protein kinase; summary of the method: as §1
Sequence of Mitogen-activated protein kinase 1 (P28482 whole entry): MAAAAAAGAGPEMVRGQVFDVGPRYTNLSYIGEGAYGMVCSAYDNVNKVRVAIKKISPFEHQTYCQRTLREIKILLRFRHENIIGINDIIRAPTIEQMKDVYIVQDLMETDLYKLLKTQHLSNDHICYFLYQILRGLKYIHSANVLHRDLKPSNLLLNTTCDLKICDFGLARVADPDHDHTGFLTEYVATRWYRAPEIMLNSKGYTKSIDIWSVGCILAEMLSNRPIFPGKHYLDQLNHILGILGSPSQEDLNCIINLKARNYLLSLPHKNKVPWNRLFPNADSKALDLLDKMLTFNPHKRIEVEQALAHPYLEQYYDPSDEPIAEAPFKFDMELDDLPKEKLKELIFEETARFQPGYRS

HUVEC [6] = assay: Concentration inhibiting VEGF stimulated (2 ng/well) HUVE cell proliferation; details: Homo sapiens
Casein kinase II = Casein kinase II (Homo sapiens, UniProt P19784+P67870+P68400); assay: Inhibition of casein kinase 2; assay type: protein-complex assay; summary of the method: as §1
Sequence of Casein kinase II (P67870 whole entry): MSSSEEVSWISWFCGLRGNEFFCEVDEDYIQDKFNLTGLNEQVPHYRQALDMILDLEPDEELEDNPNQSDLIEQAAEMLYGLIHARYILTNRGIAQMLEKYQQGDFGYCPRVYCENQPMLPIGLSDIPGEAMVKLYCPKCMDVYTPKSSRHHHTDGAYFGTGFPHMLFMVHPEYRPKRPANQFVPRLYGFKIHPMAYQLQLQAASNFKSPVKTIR
Sequence of Casein kinase II (P68400 whole entry): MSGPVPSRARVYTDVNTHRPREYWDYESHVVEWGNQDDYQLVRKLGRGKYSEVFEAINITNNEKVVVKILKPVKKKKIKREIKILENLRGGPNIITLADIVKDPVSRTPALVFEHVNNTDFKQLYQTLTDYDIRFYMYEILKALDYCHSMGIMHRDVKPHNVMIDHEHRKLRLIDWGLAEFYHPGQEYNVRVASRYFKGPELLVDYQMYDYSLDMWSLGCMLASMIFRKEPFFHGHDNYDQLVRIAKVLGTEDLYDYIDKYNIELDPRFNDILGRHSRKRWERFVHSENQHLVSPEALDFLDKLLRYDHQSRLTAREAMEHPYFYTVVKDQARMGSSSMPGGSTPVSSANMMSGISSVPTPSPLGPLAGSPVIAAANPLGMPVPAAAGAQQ
Sequence of Casein kinase II (P19784 whole entry): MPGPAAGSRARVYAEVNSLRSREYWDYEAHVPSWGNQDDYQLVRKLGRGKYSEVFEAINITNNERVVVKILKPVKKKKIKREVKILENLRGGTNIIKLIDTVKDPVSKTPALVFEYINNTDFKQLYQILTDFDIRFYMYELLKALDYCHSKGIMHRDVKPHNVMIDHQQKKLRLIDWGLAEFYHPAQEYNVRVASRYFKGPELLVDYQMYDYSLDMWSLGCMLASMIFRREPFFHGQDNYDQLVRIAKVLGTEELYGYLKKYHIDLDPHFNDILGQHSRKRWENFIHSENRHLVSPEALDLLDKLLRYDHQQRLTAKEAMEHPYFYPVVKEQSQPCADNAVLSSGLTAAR

HCT-116 = assay: Concentration required to inhibit proliferation of human HCT116 colon cancer cell growth
[7] = Inhibition of protein kinase A; summary of the method: as §1
Casein kinase I = assay: Inhibition of casein kinase 1; assay type: protein assay
[8] = target: Protein kinase C beta type (Homo sapiens, UniProt P05771); assay: Inhibition of protein kinase C beta activity; summary of the method: as §1
[9] = Inhibition of protein kinase C gamma; summary of the method: as §1
HUVEC [10] = assay: Concentration required to inhibit proliferation of HUVEC; details: Homo sapiens
[11] = Inhibition of platelet-derived growth factor receptor; summary of the method: as §1
A-375 [12] = assay: The antitumor activity shown by the compound against A375 human melanoma xenografts growing in nude mice (75 mg/kg, i.p.) in terms of mean day of survival; assay type: functional, Mus musculus
Summary of the method: (§2)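 Female nude mice carried subcutaneous flank implants of 1 mm3 A375 fragments and were pair-matched on day 1 at tumors of 62-126 mg. Dosing was i.p. once daily for 30 days, in 1.5% Pluronic F108 vehicle; the study ended at day 60. Tumor weight was taken as (w2l)/2. Mice were euthanized at 2.0 g, and MDS was derived from calculated time to endpoint.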

A-375 [13] = assay: The antitumor activity shown by the compound against A375 human melanoma xenografts growing in nude mice (10 mg/kg, i.p.) in terms of mean day of survival; assay type: functional, Mus musculus; summary of the method: as §2
[14] = target: Glycogen synthase kinase-3 (Homo sapiens, UniProt P49840+P49841); assay: Inhibition of glycogen synthase kinase-3; assay type: protein assay; summary of the method: as §1
A-375 [15] = assay: Concentration required to inhibit proliferation of A375 human amelanotic melanoma cell growth
HeLa = assay: Concentration required to inhibit proliferation of HeLa cell growth; details: Homo sapiens
Insulin receptor = Insulin receptor (Homo sapiens, UniProt P06213); assay: Inhibition of insulin Receptor kinase; summary of the method: as §1
Sequence of Insulin receptor (P06213 28-758 limits assumed): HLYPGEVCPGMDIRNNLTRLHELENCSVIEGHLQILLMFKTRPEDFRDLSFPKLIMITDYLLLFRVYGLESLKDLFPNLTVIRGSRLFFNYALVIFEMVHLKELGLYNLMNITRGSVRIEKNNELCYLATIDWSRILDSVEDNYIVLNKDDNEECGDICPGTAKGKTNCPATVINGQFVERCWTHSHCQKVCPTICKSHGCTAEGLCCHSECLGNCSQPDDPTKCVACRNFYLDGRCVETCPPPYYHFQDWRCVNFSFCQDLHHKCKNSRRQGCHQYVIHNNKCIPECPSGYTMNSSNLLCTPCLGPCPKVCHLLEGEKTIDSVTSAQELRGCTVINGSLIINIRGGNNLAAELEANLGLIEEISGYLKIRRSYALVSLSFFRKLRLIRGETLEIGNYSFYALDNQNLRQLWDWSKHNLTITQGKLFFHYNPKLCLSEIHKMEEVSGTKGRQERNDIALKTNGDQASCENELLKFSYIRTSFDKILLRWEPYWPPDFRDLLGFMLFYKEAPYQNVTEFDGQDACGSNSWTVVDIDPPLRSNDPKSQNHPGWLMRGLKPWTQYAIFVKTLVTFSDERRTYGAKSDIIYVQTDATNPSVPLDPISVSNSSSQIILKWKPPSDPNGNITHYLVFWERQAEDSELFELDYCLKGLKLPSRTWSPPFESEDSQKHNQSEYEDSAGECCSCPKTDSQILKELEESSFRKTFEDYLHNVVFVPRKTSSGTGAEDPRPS
Sequence of Insulin receptor (P06213 763-1382 limits assumed): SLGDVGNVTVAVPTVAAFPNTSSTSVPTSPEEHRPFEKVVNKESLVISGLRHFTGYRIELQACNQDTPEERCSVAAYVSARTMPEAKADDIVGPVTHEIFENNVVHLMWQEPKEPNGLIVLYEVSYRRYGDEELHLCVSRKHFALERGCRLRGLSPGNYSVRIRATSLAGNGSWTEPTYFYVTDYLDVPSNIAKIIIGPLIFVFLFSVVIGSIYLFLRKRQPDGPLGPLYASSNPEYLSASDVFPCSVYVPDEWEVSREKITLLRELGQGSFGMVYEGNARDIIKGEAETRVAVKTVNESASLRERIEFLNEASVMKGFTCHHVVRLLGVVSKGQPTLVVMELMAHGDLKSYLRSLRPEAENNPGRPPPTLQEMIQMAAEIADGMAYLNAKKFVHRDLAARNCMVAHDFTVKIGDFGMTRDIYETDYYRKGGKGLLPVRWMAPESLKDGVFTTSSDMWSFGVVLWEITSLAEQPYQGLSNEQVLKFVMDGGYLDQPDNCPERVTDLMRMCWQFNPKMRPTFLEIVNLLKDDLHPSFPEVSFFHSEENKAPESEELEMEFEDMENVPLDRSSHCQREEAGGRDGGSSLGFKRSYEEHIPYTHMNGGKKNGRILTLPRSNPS

T1 sequence (P35968 whole entry): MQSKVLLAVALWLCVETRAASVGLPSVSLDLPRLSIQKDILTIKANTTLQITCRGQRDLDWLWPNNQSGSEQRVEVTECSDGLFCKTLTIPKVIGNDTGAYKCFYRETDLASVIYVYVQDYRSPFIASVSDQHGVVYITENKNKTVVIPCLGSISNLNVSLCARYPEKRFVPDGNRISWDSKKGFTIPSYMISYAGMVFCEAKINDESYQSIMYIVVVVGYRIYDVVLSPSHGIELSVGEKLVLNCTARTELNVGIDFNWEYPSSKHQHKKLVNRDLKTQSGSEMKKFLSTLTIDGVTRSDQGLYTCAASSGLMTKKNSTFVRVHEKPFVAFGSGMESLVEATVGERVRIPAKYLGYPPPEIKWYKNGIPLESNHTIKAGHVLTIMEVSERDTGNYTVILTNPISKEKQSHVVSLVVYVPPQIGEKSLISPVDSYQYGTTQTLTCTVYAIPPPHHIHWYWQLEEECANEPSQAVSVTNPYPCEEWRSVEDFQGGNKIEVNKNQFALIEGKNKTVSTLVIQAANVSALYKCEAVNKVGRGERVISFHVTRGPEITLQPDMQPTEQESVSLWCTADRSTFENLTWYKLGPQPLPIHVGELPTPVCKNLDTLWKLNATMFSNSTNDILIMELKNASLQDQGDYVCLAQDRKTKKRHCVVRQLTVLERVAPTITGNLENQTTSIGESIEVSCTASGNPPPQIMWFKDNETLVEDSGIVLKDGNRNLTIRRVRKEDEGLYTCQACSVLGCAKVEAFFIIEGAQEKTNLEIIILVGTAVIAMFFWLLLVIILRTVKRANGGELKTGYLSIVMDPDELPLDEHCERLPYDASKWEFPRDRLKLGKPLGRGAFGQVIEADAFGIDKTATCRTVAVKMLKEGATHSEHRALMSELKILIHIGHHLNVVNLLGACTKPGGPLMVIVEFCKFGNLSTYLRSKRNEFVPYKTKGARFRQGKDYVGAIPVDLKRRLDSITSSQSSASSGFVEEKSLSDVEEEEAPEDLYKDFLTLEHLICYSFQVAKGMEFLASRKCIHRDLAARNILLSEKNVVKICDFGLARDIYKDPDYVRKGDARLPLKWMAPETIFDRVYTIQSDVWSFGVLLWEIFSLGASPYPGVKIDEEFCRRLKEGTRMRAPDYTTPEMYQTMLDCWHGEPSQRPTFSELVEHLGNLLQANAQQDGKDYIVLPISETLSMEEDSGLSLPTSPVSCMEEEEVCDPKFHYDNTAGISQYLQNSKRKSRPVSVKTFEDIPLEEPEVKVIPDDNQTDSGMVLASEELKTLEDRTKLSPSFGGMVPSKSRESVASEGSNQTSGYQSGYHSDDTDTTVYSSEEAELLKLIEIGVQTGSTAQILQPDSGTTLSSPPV

For Clc1cccc(Nc2cncc(-c3cncc(NCCOc4ccccc4)c3)n2)c1, the IC50 [1] was over 10000 nM and the IC50 [2] was over 10000 nM.
Compound Clc1cccc(Nc2cncc(-c3cncc(NCCCc4ccccc4)c3)n2)c1 has an IC50 [1] of 2280 nM, an IC50 [3] of 2290 nM and an IC50 [2] of over 10000 nM.
Compound COCC(=O)Nc1cncc(-c2cncc(Nc3cccc(Cl)c3)n2)c1 has an IC50 [1] of 303 nM, an IC50 [3] of 302 nM and an IC50 [2] of over 10000 nM.
With CN(C)CCNc1cncc(-c2cncc(Nc3cccc(Cl)c3)n2)c1 the IC50 (HASMC) was 2770 nM, the IC50 (CaM kinase II) was over 10000 nM and the IC50 (MRC5) was 2910 nM. For the same compound, the IC50 [4] was over 10000 nM, the IC50 [5] was over 10000 nM and the IC50 (HUVEC [6]) was 59 nM. For the same compound, the IC50 [1] was 105 nM, the IC50 (Casein kinase II) was over 10000 nM and the IC50 [3] was 105 nM. For the same compound, the IC50 (HCT-116) was 8580 nM, the IC50 [7] was over 10000 nM and the IC50 (Casein kinase I) was over 10000 nM. For the same compound, the IC50 [8] was over 10000 nM, the IC50 [9] was 3960 nM and the IC50 (HUVEC [10]) was 877 nM. It also gave an IC50 [11] of over 10000 nM, an MDS (A-375 [12]) of 28.9 and an MDS (A-375 [13]) of 22.4. For the same compound, the IC50 [14] was over 10000 nM, the IC50 (A-375 [15]) was 3720 nM and the IC50 [2] was over 10000 nM. It also gave an IC50 (HeLa) of over 10000 nM and an IC50 (Insulin receptor) of over 10000 nM.
In the case of Clc1cccc(Nc2cncc(-c3cncc(NCCCN4CCOCC4)c3)n2)c1, the IC50 [1] is reported as 180 nM, the IC50 [3] is reported as 182 nM and the IC50 [2] is reported as over 10000 nM.
With Clc1cccc(Nc2cncc(-c3cncc(NCCCN4CCCCC4)c3)n2)c1 the IC50 [1] was 399 nM, the IC50 [3] was 398 nM and the IC50 [2] was 5380 nM.
Nc1cncc(-c2cncc(Nc3cccc(Cl)c3)n2)c1 gave an IC50 [1] of 1160 nM, an IC50 [3] of 1150 nM and an IC50 [2] of over 10000 nM.
O=C(COCc1ccccc1)Nc1cncc(-c2cncc(Nc3cccc(Cl)c3)n2)c1 showed an IC50 [1] of over 10000 nM and an IC50 [2] of over 10000 nM.
For COc1cccc(Nc2cncc(-c3cncc(NCCCO)c3)n2)c1, the IC50 [1] was 740 nM, the IC50 [3] was 741 nM and the IC50 [2] was over 10000 nM.
Work on O=C(CCCNc1cncc(-c2cncc(Nc3cccc(Cl)c3)n2)c1)N1CCCCC1 yielded an IC50 [1] of 610 nM, an IC50 [3] of 617 nM and an IC50 [2] of over 10000 nM.
For COCCC(=O)Nc1cncc(-c2cncc(Nc3cccc(Cl)c3)n2)c1, the IC50 [1] was 593 nM, the IC50 [3] was 589 nM and the IC50 [2] was over 10000 nM.
In the case of CN(C)CCCNc1cncc(-c2cncc(Nc3cccc(Cl)c3)n2)c1, the IC50 [1] is reported as 135 nM, the IC50 [3] is reported as 135 nM and the IC50 [2] is reported as over 10000 nM.
OCCCNc1cncc(-c2cncc(Oc3cccc(Cl)c3)n2)c1 showed an IC50 [1] of over 10000 nM and an IC50 [2] of over 10000 nM.
O=C(O)CCCNc1cncc(-c2cncc(Nc3cccc(Cl)c3)n2)c1 gave an IC50 [1] of 568 nM, an IC50 [3] of 575 nM and an IC50 [2] of 5220 nM.
CN(C)CCNC(=O)c1cncc(-c2cncc(Nc3cccc(Cl)c3)n2)c1 gave an IC50 [1] of 4300 nM, an IC50 [3] of 4270 nM and an IC50 [2] of 3690 nM.
For Clc1cccc(Nc2cncc(-c3cncc(NCCCc4ccncc4)c3)n2)c1, the IC50 [1] was 76 nM, the IC50 [3] was 75.9 nM and the IC50 [2] was over 10000 nM.
In the case of O=C(CO)Nc1cncc(-c2cncc(Nc3cccc(Cl)c3)n2)c1, the IC50 [1] is reported as 346 nM, the IC50 [3] is reported as 347 nM and the IC50 [2] is reported as over 10000 nM.
With Clc1cccc(Nc2cncc(-c3cncc(NCCCn4cccn4)c3)n2)c1 the IC50 (HASMC) was 3000 nM, the IC50 (CaM kinase II) was over 10000 nM and the IC50 (MRC5) was 3610 nM. The IC50 [5] was over 10000 nM, the IC50 (HUVEC [6]) was 120 nM and the IC50 [1] was 94 nM. The IC50 (Casein kinase II) was 8100 nM, the IC50 [3] was 93.3 nM and the IC50 (HCT-116) was 5240 nM. It also gave an IC50 [7] of over 10000 nM, an IC50 (Casein kinase I) of 5600 nM and an IC50 (HUVEC [10]) of 1390 nM. For the same compound, the IC50 [14] was 606 nM, the IC50 (A-375 [15]) was 2840 nM and the IC50 [2] was over 10000 nM. For the same compound, the IC50 (HeLa) was 3500 nM and the IC50 (Insulin receptor) was over 10000 nM.
Clc1cccc(Nc2cncc(-c3cncc(NCCCn4cncn4)c3)n2)c1 showed an IC50 (HASMC) of 2980 nM, an IC50 (MRC5) of 6720 nM and an IC50 [5] of over 10000 nM. The IC50 (HUVEC [6]) was 57 nM, the IC50 [1] was 67 nM and the IC50 (Casein kinase II) was 7200 nM. For the same compound, the IC50 [3] was 67.6 nM, the IC50 (HCT-116) was over 10000 nM and the IC50 [7] was over 10000 nM. For the same compound, the IC50 (Casein kinase I) was 6500 nM, the IC50 (HUVEC [10]) was 1070 nM and the IC50 [14] was 196 nM. For the same compound, the IC50 (A-375 [15]) was 5160 nM, the IC50 [2] was over 10000 nM and the IC50 (HeLa) was 6060 nM. For the same compound, the IC50 (Insulin receptor) was over 10000 nM.
